Assay results published in ChEMBL document CHEMBL1124542, “Cholecystokinin antagonists. Synthesis and biological evaluation of 3-substituted benzolactams” (J Med Chem, 1989).

Target: T1, Cholecystokinin receptor (Rattus norvegicus, UniProt P30551+P30553)
T1 sequence (P30551 whole entry): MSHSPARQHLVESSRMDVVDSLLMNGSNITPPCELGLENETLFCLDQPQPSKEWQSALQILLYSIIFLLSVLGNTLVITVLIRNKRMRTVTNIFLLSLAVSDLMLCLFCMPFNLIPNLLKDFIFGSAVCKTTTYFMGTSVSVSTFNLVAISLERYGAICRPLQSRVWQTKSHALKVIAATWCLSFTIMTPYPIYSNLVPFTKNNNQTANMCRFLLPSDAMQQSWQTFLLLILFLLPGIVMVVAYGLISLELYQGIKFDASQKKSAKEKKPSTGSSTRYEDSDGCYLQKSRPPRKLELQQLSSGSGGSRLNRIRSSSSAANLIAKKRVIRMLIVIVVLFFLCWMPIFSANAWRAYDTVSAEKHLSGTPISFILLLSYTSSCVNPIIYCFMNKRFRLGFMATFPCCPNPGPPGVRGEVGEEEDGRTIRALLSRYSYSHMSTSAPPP
T1 sequence (P30553 whole entry): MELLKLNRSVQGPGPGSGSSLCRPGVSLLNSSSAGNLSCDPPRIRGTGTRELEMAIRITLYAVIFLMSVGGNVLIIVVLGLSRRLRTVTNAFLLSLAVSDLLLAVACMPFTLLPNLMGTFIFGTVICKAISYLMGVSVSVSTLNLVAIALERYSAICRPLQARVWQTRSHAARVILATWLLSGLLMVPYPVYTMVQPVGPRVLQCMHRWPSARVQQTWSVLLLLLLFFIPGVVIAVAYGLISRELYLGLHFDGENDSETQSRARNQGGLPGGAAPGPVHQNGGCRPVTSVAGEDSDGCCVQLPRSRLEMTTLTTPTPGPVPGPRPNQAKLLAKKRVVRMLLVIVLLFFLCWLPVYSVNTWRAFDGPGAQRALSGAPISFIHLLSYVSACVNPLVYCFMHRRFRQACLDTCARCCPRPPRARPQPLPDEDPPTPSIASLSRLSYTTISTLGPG
Assay: Inhibition of [125I]-CCK-8 binding to CCK receptors in rat pancreatic tissue
Settings: not given

Compound | IC50 [nM]
CC(C)(C)OC(=O)CN1C(=O)C(NC(=O)CCc2c[nH]c3ccccc23)CCc2ccccc21 (configuration not stated) | 2000
CC(C)(C)OC(=O)CN1C(=O)C(NC(=O)c2ccc(Cl)c(Cl)c2)CCc2ccccc21 (configuration not stated) | 28
CC(C)(C)OC(=O)CN1C(=O)C(N)CCc2ccccc21 (configuration not stated) | 100000
CC(C)(C)OC(=O)CN1C(=O)[C@H](NC(=O)c2ccc3ccccc3c2)CCc2ccccc21 | 4.2
CC(C)(C)OC(=O)CN1C(=O)C(NC(=O)c2ccc(Cl)cc2)CCc2ccccc21 (configuration not stated) | 130

The remaining lines, values ahead:

IC50 [nM] | Compound
200 | CC(C)(C)OC(=O)CN1C(=O)[C@@H](NC(=O)c2cc3ccccc3[nH]2)CCc2ccccc21
60 | CC(C)(C)OC(=O)CN1C(=O)C(NC(=O)c2cc3ccccc3[nH]2)CCCc2ccccc21 (configuration not stated)
7 | CC(C)(C)OC(=O)CN1C(=O)C(NC(=O)c2cc3ccccc3[nH]2)CCc2ccccc21 (configuration not stated)
3 | CC(C)(C)OC(=O)CN1C(=O)[C@H](NC(=O)c2cc3ccccc3[nH]2)CCc2ccccc21
110 | CCOC(=O)CN1C(=O)C(NC(=O)c2cc3ccccc3[nH]2)CCc2ccccc21 (configuration not stated)
35 | O=C(NC1CCc2ccccc2N(Cc2ccccc2)C1=O)c1cc2ccccc2[nH]1 (configuration not stated)
200 | CC(C)(C)OC(=O)CN1C(=O)C(NC(=O)c2cc3ccccc3[nH]2)Cc2ccccc21 (configuration not stated)

Target: T1, Cholecystokinin receptor
Assay: Half-maximal inhibition of binding of [125I]CCK-8 to Cholecystokinin receptor in rat pancreatic tissue
Settings: not given

Compound | IC50 [nM]
CC(C)(C)OC(=O)CN1C(=O)C(NC(=O)c2ccc3ccccc3c2)CCc2ccccc21 (configuration not stated) | 7.5
CC(C)(C)OC(=O)CN1C(=O)C(NC(=O)Cc2ccc3ccccc3c2)CCc2ccccc21 (configuration not stated) | 2700
CN(C)c1ccc(C(=O)NC2CCc3ccccc3N(CC(=O)OC(C)(C)C)C2=O)cc1 (configuration not stated) | 50000
CC(C)(C)OC(=O)CN1C(=O)C(NCc2ccc3ccccc3c2)CCc2ccccc21 (configuration not stated) | 4
CC(C)(C)OC(=O)CN1C(=O)C(NC(=O)c2ccccc2)CCc2ccccc21 (configuration not stated) | 2100

Next, values leading:

IC50 [nM] | Compound
2300 | O=C(O)CN1C(=O)C(NC(=O)c2ccc3ccccc3c2)CCc2ccccc21 (configuration not stated)
6800 | CN1C(=O)C(NC(=O)c2ccc3ccccc3c2)CCc2ccccc21 (configuration not stated)

Tested on: Mus musculus
Assay: Dose rquired to inhibit CCK-induced gastric emptying in mice p.o.
Type: functional
Settings: Stomach, po
How it was run: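 Antagonism of CCK-8-induced inhibition of gastric emptying, with gastric emptying followed using a charcoal meal. Test agents were given orally, and the ED50 was taken as the oral dose (mg/kg) that antagonized the CCK-8 effect.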

Compound | ED50 [mg/kg]
CC(C)(C)OC(=O)CN1C(=O)C(NC(=O)c2cc3ccccc3[nH]2)CCc2ccccc21 (configuration not stated) | 2.6
CN1C(=O)[C@@H](NC(=O)c2cc3ccccc3[nH]2)N=C(c2ccccc2)c2ccccc21 [DEVAZEPIDE] | 0.04
CC(C)(C)OC(=O)CN1C(=O)[C@H](NC(=O)c2ccc3ccccc3c2)CCc2ccccc21 | 6.8
